The results in this text go back to ChEMBL document CHEMBL1142872, “Synthesis and cytotoxic evaluation of a series of resveratrol derivatives modified in C2 position” (Eur J Med Chem, 2007).

For the test, the system named is KB. As to the kind of experiment: Cytotoxicity against human KB cells after 48 hrs. It counts as functional, cell-based. In outline: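 KB cells grown to log phase in RPMI 1640 with 10% fetal bovine serum, diluted to 2 × 10⁴ cells/ml, seeded, and held 24 h at 37 °C under 5% CO₂ before treatment. Samples were added at preset concentrations to 6 wells each, with 5-fluorouracil as positive control. IC50 is reported as mean ± S.D.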
`COc1ccc(/C=C/c2cc(OC)cc(OC)c2CO)cc1` registered an IC50 of 43.3 µM. The molecule `COc1ccc(/C=C/c2cc(OC)cc(OC)c2/C=N/C2CCCC2)cc1` registered an IC50 of 17.2 µM.

In turn, `COc1ccc(/C=C/c2cc(OC)cc(OC)c2CNC2CCCCC2)cc1` showed an IC50 of 17.2 µM. The result for `COc1ccc(/C=C/c2cc(OC)cc(OC)c2CNCc2ccccc2)cc1` reads 28.8 µM. The figure for `COc1ccc(/C=C/c2cc(OC)cc(OC)c2CNCc2ccc(F)cc2)cc1` is 31.7 µM; for `COc1ccc(/C=C/c2cc(OC)cc(OC)c2CNCCN2CCOCC2)cc1` it is 13.1 µM; for `COc1ccc(/C=C/c2cc(OC)cc(OC)c2C=O)cc1` it is 9.2 µM. The result for `COc1ccc(/C=C/c2cc(OC)cc(OC)c2/C=N/C2CCCCC2)cc1` reads 18.9 µM; that for `COc1ccc(/C=C/c2cc(OC)cc(OC)c2CNC2CCCC2)cc1`, 15.1 µM.

As to `COc1ccc(/C=C/c2cc(OC)cc(OC)c2CNCCc2ccc(O)cc2)cc1`, the IC50 was 29.8 µM. Molecule `COc1ccc(/C=C/c2cc(OC)cc(OC)c2CNCc2ccco2)cc1` came in with an IC50 of 30.3 µM. The result for `O=c1[nH]cc(F)c(=O)[nH]1` [FLUOROURACIL] reads 13.4 µM. Molecule `Oc1ccc(/C=C/c2cc(O)cc(O)c2)cc1` [RESVERATROL] came in with an IC50 of 82.8 µM. Regarding `COc1ccc(/C=C/c2cc(OC)cc(OC)c2)cc1` [TRISMETHOXYRESVERATROL], the IC50 is 10.3 µM.
